# Laboratory results as given in article PMC9435035 (ACS Omega, 2022).
# Assays:
# α-glucosidase = α-glucosidase (Saccharomyces cerevisiae, UniProt P53341); experiment: α-glucosidase inhibitory activity; type: biochemical; conditions: read-out: glucosidase inhibition IC50 ± SEM; mean ± SEM
# Balb/C mice = experiment: acute toxicity study in mice; type: in vivo
# Summary of the method: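 Two-phase modified Lorke protocol in Balb/C mice (20–25 g), four per group. Phase 1: control given Tween-80 (2%); other groups received oral test compound at 100, 500 or 1000 mg/kg. Phase 2: oral doses of 1250, 1500 and 2000 mg/kg. Animals observed for the first 24 h, then daily for 2 weeks for diarrhea, convulsions, lethargy, sleeping, salivation and tremors, with mortality monitored.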
# [1] = test system: overnight fasted normal rats; experiment: oral glucose tolerance test; type: in vivo, Wistar albino rats; conditions: OGTT, glucose 3 g/kg oral
# [2] = test system: streptozotocin-induced diabetic Wistar rats; experiment: antidiabetic activity: blood glucose in STZ-induced diabetes; type: in vivo, Wistar albino rats
# Summary of the method: (§1)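 Male Wistar albino rats (170–200 g, 8–10 weeks), fasted overnight, given STZ 50 mg/kg i.p. in 0.1 M citrate buffer, then 10% glucose for 3 days. Tail-vein glucose by glucometer at 72 h; >250 mg/dL counted as diabetic. Body weight and blood glucose on days 1, 7, 14, 21 and 28. Means ± SEM, one-way ANOVA with Dunnett's test.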
# [3] = body weight of STZ-induced diabetic rats; type: in vivo, Wistar albino rats; conditions: for body weight, day 1: day 1, in g (unit assumed); for body weight, day 7: day 7, in g (unit assumed); for body weight, day 14: day 14, in g (unit assumed); for body weight, day 21: day 21, in g (unit assumed); for body weight, day 28: day 28, in g (unit assumed)
# Summary of the method: as §1
# [4] = test system: streptozotocin-induced diabetic Wistar rats; experiment: lipid profile in streptozotocin-induced diabetes; type: in vivo, Wistar albino rats; conditions: STZ-diabetic rats
# Summary of the method: (§2)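 STZ-diabetic Wistar rats (n = 8 per group) received test compound at 10 or 20 mg/kg p.o., or glibenclamide 500 μg/kg p.o., once daily for 28 days; controls received vehicle. On day 28, rats were anesthetised with pentobarbital sodium (35 mg/kg) and blood was drawn by cardiac puncture. Serum ALP, SGPT, SGOT, LDL, HDL, TG, total cholesterol, creatinine and insulin were measured. Means ± SEM, one-way ANOVA with Dunnett's test.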
# [5] = test system: streptozotocin-induced diabetic Wistar rats; experiment: serum profile; type: in vivo, Wistar albino rats; conditions: STZ-diabetic rats; for (ALP) IU / (SGOT) IU / (SGPT) IU: serum
# Summary of the method: as §2
# Sequence of α-glucosidase (P53341 whole entry): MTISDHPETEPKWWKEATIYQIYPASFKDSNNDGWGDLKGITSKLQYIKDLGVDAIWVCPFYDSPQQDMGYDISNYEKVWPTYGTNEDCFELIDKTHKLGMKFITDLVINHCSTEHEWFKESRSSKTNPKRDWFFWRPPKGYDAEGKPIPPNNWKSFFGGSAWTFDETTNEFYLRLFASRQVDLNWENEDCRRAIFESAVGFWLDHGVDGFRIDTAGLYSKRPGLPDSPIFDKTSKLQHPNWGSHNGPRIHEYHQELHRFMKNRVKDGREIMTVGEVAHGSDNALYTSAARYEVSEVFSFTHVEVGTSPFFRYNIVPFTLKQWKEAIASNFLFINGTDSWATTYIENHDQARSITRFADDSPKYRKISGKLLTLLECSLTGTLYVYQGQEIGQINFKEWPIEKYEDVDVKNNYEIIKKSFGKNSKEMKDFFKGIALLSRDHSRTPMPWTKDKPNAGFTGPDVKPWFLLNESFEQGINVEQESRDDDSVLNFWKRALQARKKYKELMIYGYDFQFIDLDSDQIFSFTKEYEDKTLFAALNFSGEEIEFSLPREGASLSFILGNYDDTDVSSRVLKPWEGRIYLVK
substance,measurement,setting,value
"1-Phenyl-3-(4-(4-(p-tolyl)-2,3-dihydrobenzo[b][1,5]thiazepin-2-yl)phenyl)prop-2-en-1-one [6B]",IC50,α-glucosidase,3.63 ± 0.36 µM
same,mortality,Balb/C mice; maximum oral dose of 2000 mg/kg (b.w.),no mortality
same,"toxic effects (diarrhea, convulsions, lethargy, sleeping, salivation, tremor)","Balb/C mice; oral up to 2000 mg/kg, observed daily for 2 weeks",no toxic effects
same,"blood glucose level, 0 min",[1]; dose 10 mg/kg,103.41 ± 4.05 mg/dL
same,"blood glucose level, 30 min",[1]; dose 10 mg/kg,125.39 ± 4.10 mg/dL
same,"blood glucose level, 60 min",[1]; dose 10 mg/kg,120.41 ± 4.81 mg/dL
same,"blood glucose level, 90 min",[1]; dose 10 mg/kg,112.61 ± 4.81 mg/dL
same,"blood glucose level, 120 min",[1]; dose 10 mg/kg,114.91 ± 4.59 mg/dL
same,"blood glucose level, 0 min",[1]; dose 20 mg/kg,100.93 ± 4.11 mg/dL
same,"blood glucose level, 30 min",[1]; dose 20 mg/kg,119.91 ± 4.62 mg/dL
same,"blood glucose level, 60 min",[1]; dose 20 mg/kg,121.66 ± 4.31 mg/dL
same,"blood glucose level, 90 min",[1]; dose 20 mg/kg,111.22 ± 4.21 mg/dL
same,"blood glucose level, 120 min",[1]; dose 20 mg/kg,109.78 ± 5.01 mg/dL
same,"blood glucose level, day 1",[2]; 10 mg/kg p.o. once daily,381.40 ± 4.30 mg/dL
same,"blood glucose level, day 7","[2]; 10 mg/kg p.o. once daily, day 7, 10 mg/kg",280.90 ± 4.66 mg/dL
same,"blood glucose level, day 14","[2]; 10 mg/kg p.o. once daily, day 14, 10 mg/kg",205.31 ± 4.01 mg/dL
same,"blood glucose level, day 21","[2]; 10 mg/kg p.o. once daily, day 21, 10 mg/kg",150.45 ± 4.92 mg/dL
same,"blood glucose level, day 28","[2]; 10 mg/kg p.o. once daily, day 28",135.67 ± 3.89 mg/dL
same,"blood glucose level, day 1",[2]; 20 mg/kg p.o. once daily,380.30 ± 4.78 mg/dL
same,"blood glucose level, day 7","[2]; 20 mg/kg p.o. once daily, day 7, 20 mg/kg",228.44 ± 5.06 mg/dL
same,"blood glucose level, day 14","[2]; 20 mg/kg p.o. once daily, day 14, 20 mg/kg",166.09 ± 4.46 mg/dL
same,"blood glucose level, day 21","[2]; 20 mg/kg p.o. once daily, day 21, 20 mg/kg",129.71 ± 4.09 mg/dL
same,"blood glucose level, day 28","[2]; 20 mg/kg p.o. once daily, day 28, 20 mg/kg",111.81 ± 4.08 mg/dL
same,"body weight, day 1",[3]; 10 mg/kg,190.0 ± 3.98
same,"body weight, day 7",[3]; 10 mg/kg,182.5 ± 4.19
same,"body weight, day 14",[3]; 10 mg/kg,187.1 ± 4.88
same,"body weight, day 21",[3]; 10 mg/kg,183.4 ± 4.60
same,"body weight, day 28",[3]; 10 mg/kg,180.9 ± 4.23
same,"body weight, day 1",[3]; 20 mg/kg,194.1 ± 4.41
same,"body weight, day 7",[3]; 20 mg/kg,189.3 ± 4.61
same,"body weight, day 14",[3]; 20 mg/kg,190.3 ± 4.71
same,"body weight, day 21",[3]; 20 mg/kg,186.7 ± 3.96
same,"body weight, day 28",[3]; 20 mg/kg,184.3 ± 4.33
same,LDL,[4]; 10 mg/kg for 28 days,130.21 ± 3.99 mg/dL
same,TG,[4]; 10 mg/kg for 28 days,145.21 ± 4.98 mg/dL
same,total CH,[4]; 10 mg/kg for 28 days,151.07 ± 4.92 mg/dL
same,HDL,"[4]; 10 mg/kg for 28 days, 10 mg/kg",44.89 ± 3.01 mg/dL
same,LDL,[4]; 20 mg/kg for 28 days,113.41 ± 4.71 mg/dL
same,TG,[4]; 20 mg/kg for 28 days,116.82 ± 4.41 mg/dL
same,total CH,[4]; 20 mg/kg for 28 days,137.11 ± 3.71 mg/dL
same,HDL,"[4]; 20 mg/kg for 28 days, 20 mg/kg",52.07 ± 2.69 mg/dL
same,insulin level,[5]; 10 mg/kg for 28 days,0.658 ± 0.31 ng/mL
same,serum creatinine,[5]; 10 mg/kg for 28 days,0.82 ± 0.22 mg/dL
same,(ALP) IU,[5]; 10 mg/kg for 28 days,214.19 ± 4.11 IU
same,(SGOT) IU,[5]; 10 mg/kg for 28 days,25.81 ± 2.16 IU
same,(SGPT) IU,[5]; 10 mg/kg for 28 days,25.90 ± 2.11 IU
same,insulin level,[5]; 20 mg/kg for 28 days,0.667 ± 0.40 ng/mL
same,serum creatinine,[5]; 20 mg/kg for 28 days,0.75 ± 0.30 mg/dL
same,(ALP) IU,[5]; 20 mg/kg for 28 days,204.71 ± 4.13 IU
same,(SGOT) IU,[5]; 20 mg/kg for 28 days,22.31 ± 2.17 IU
same,(SGPT) IU,[5]; 20 mg/kg for 28 days,23.01 ± 2.11 IU
"2-(4-Butoxy-3-methoxyphenyl)-4-(p-tolyl)-2,3-dihydrobenzo[b][1,5]thiazepine [9B]",IC50,α-glucosidase,8.56 ± 0.59 µM
"2-(4-Ethoxyphenyl)-4-(p-tolyl)-2,3-dihydrobenzo[b][1,5]thiazepine [8B]",IC50,α-glucosidase,9.44 ± 0.83 µM
